# Measured values taken from ChEMBL document CHEMBL4270620, “Synthesis and anti-fibrosis activity study of 14-deoxyandrographolide-19-oic acid and 14-deoxydidehydroandrographolide-19-oic acid derivatives” (Eur J Med Chem, 2018).
# Active and inactive are the calls of the source. The rule behind the calls is not given here.
# Assays:
# [1] = test system: NIH3T3; assay: Antifibrotic activity against mouse NIH/3T3 cells assessed as inhibition of cell proliferation after 72 hrs by MTT assay; assay type: functional, cell-based
# Summary of the method: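 NIH-3T3 seeded at 5000 cells/well in DMEM/F12 with 10% FBS, allowed to attach 24 h, then exposed 72 h to graded compound concentrations. MTT (5 mg/mL stock) added for 2–4 h, formazan dissolved in DMSO, OD read at 490 nm. IC50 from regression equation; three repeats, mean.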
# [2] = test system: NIH3T3; assay: (§1) Antifibrotic activity against mouse NIH/3T3 cells assessed as inhibition of TGFbeta1-induced increase in alpha-SMA mRNA level at 500 nM preincubated for 1 hr followed by TGFbeta-1 addition measured after 24 hrs by qRT-PCR method; assay type: functional, cell-based
# Summary of the method: (§2)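 NIH-3T3 cells pretreated 1 h with 500 nM compound, then stimulated with rat TGF-β1 5 ng/ml for 24 h. RNA extracted and qPCR run 40 cycles (95 °C 5 s / 60 °C 60 s). Transcripts normalized to GAPDH, fold change by 2^-ΔΔCt. n = 3, means ± SD.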
# [3] = test system: NIH3T3; assay: (§3) Antifibrotic activity against mouse NIH/3T3 cells assessed as inhibition of TGFbeta1-induced increase in FN mRNA level at 500 nM preincubated for 1 hr followed by TGFbeta-1 addition measured after 24 hrs by qRT-PCR method; assay type: functional, cell-based; summary of the method: as §2
# [4] = test system: NIH3T3; assay: (§4) Antifibrotic activity against mouse NIH/3T3 cells assessed as inhibition of TGFbeta1-induced increase in COL1A1 mRNA level at 500 nM preincubated for 1 hr followed by TGFbeta-1 addition measured after 24 hrs by qRT-PCR method; assay type: functional, cell-based; summary of the method: as §2
# [5] = test system: NIH3T3; assay: Antifibrotic activity against mouse NIH/3T3 cells assessed as inhibition of alpha-SMA mRNA level at 500 nM measured after 24 hrs by qRT-PCR method; assay type: functional, cell-based
# Summary of the method: (§5)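 NIH-3T3 (DMEM/F12, 10% FBS, 37 °C, 5% CO2) given 500 nM compound without TGF-β1 for 24 h. Total RNA extracted; qPCR of α-SMA, FN, COL1A1 run 40 cycles (95 °C 5 s, 60 °C 60 s). Normalized to GAPDH, relative expression by 2^-ΔΔCt. Mean of three experiments ± SD.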
# [6] = test system: NIH3T3; assay: Antifibrotic activity against mouse NIH/3T3 cells assessed as inhibition of FN mRNA level at 500 nM measured after 24 hrs by qRT-PCR method; assay type: functional, cell-based; summary of the method: as §5
# [7] = test system: NIH3T3; assay: Antifibrotic activity against mouse NIH/3T3 cells assessed as inhibition of COL1A1 mRNA level at 500 nM measured after 24 hrs by qRT-PCR method; assay type: functional, cell-based; summary of the method: as §5
# [8] = Inhibition of cell proliferation in HUVEC at 10 uM […] by MTT assay relative to control; assay type: cell-based; details: human, HUVEC cells
# Summary of the method: (§6)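 MTT test on HUVEC (DMEM/F12, 10% FBS) plated at 5000 cells/well, attached 24 h, then treated at 1, 10, 40 and 80 μM for the period printed as 42 h. MTT (5 mg/mL stock) incubated 2–4 h, formazan dissolved in DMSO, absorbance at 490 nm. Proliferation relative to control; mean of three experiments.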
# [9] = Inhibition of cell proliferation in HUVEC at 80 uM after […] by MTT assay relative to control; assay type: cell-based; details: human, HUVEC cells; summary of the method: as §6
# [10] = test system: NIH3T3; assay: as §1, with “protein expression by measuring ratio of alpha-SMA to beta-actin protein” for “mRNA”, “Western blot” for “qRT-PCR”, “method (reference value: 0.87)” for “method”; assay type: functional
# Summary of the method: (§7)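 Western blot of NIH-3T3 treated with 500 nM compound plus rat TGF-β1 5 ng/ml for 24 h; PBS as control. RIPA/1% PMSF lysates quantified by BCA, run on 10% SDS-PAGE and blotted to PVDF. Blocked in 5% milk; α-SMA, FN, COL1A1 primaries 1:1000 overnight at 4 °C; HRP secondary 1:5000 for 2 h; ECL. Band intensity relative to β-actin. Three repeats, means ± SD.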
# [11] = test system: NIH3T3; assay: as §3, with “protein expression by measuring ratio of FN to beta-actin protein” for “mRNA”, “Western blot” for “qRT-PCR”, “method (reference value: 0.95)” for “method”; assay type: functional; summary of the method: as §7
# [12] = test system: NIH3T3; assay: as §4, with “protein expression by measuring ratio of COL1A1 to beta-actin protein” for “mRNA”, “Western blot” for “qRT-PCR”, “method (reference value: 0.26)” for “method”; assay type: functional; summary of the method: as §7
# [13] = Mus musculus, NIH3T3, 72 h, read-out: IC50
structure (smiles),measurement,setting,value
C=C1CC[C@H]2[C@@](C)(CC[C@@H](O)[C@@]2(C)C(=O)OC)[C@@H]1CCC1=CCOC1=O,IC50,[1]; [13],60.6 µM
C=C1CC[C@H]2[C@@](C)(CC[C@@H](O)[C@@]2(C)C(=O)OCc2ccccc2)[C@@H]1CCC1=CCOC1=O,IC50,[1]; [13],37.9 µM
C=C1CC[C@H]2[C@@](C)(CC[C@@H](OC(C)=O)[C@@]2(C)C(=O)OC)[C@@H]1C/C=C1\C=COC1=O,IC50,[1]; [13],69.7 µM
C=C1CC[C@H]2[C@@](C)(CC[C@@H](O)[C@@]2(C)C(=O)OCc2ccccc2)[C@@H]1C/C=C1\C=COC1=O,IC50,[1]; [13],177 µM
C=C1CC[C@H]2[C@@](C)(CC[C@@H](O)[C@@]2(C)C(=O)OCc2ccccn2)[C@@H]1CCC1=CCOC1=O,IC50,[1]; [13],79.8 µM
C=C1CC[C@H]2[C@@](C)(CC[C@@H](OC(C)=O)[C@@]2(C)C(=O)OCc2ccccn2)[C@@H]1CCC1=CCOC1=O,IC50,[1]; [13],55.5 µM
C=C1CC[C@@H]2[C@](C)(CO)[C@H](O)CC[C@@]2(C)[C@@H]1/C=C/C1=CCOC1=O,IC50,[1]; [13],64.3 µM
same,inhibition,[2],Active
same,inhibition,[3],Active
same,inhibition,[4],Active
same,inhibition,[5],Active
same,inhibition,[6],Active
same,inhibition,[7],Active
C=C1CC[C@H]2[C@@](C)(CC[C@@H](O)[C@@]2(C)C(=O)OC)[C@@H]1/C=C/C1=CCOC1=O,IC50,[1]; [13],111 µM
C=C1CC[C@H]2[C@@](C)(CC[C@@H](OC(C)=O)[C@@]2(C)C(=O)OC)[C@@H]1/C=C/C1=CCOC1=O,IC50,[1]; [13],32.2 µM
C=C1CC[C@@H]2[C@](C)(CO)[C@H](O)CC[C@@]2(C)[C@@H]1CCC1=CCOC1=O [DEOXYANDROGRAPHOLIDE],IC50,[1]; [13],176 µM
same,inhibition,[2],Active
same,inhibition,[3],Active
same,inhibition,[4],Active
same,inhibition,[5],Active
same,inhibition,[6],Active
same,inhibition,[7],Active
C=C1CC[C@H]2[C@@](C)(CC[C@@H](OC(C)=O)[C@@]2(C)C(=O)OCc2ccccn2)[C@@H]1/C=C/C1=CCOC1=O,IC50,[1]; [13],34.9 µM
C=C1CC[C@@H]2[C@](C)(CO)[C@H](O)CC[C@@]2(C)[C@@H]1C/C=C1/C(=O)OC[C@H]1O [ANDROGRAPHOLIDE],IC50,[1]; [13],95.3 µM
same,inhibition at 10 µM,[8],10.4%
same,inhibition at 80 µM,[9],26.4%
same,inhibition,[2],Active
same,inhibition,[3],Active
same,inhibition,[4],Active
same,inhibition,[5],Active
same,inhibition,[6],Active
same,inhibition,[7],Active
C=C1CC[C@H]2[C@@](C)(CC[C@@H](OC(C)=O)[C@@]2(C)C(=O)OCc2ccccc2)[C@@H]1C/C=C1\C=COC1=O,IC50,[1]; [13],78 µM
C=C1CC[C@H]2[C@@](C)(CC[C@@H](OC(C)=O)[C@@]2(C)C(=O)OC)[C@@H]1CCC1=CCOC1=O,IC50,[1]; [13],80.6 µM
C=C1CC[C@H]2[C@@](C)(CC[C@@H](OC(C)=O)[C@@]2(C)C(=O)OCc2ccccc2)[C@@H]1/C=C/C1=CCOC1=O,IC50,[1]; [13],52.7 µM
C=C1CC[C@H]2[C@@](C)(CC[C@@H](O)[C@@]2(C)C(=O)OCc2ccccn2)[C@@H]1/C=C/C1=CCOC1=O,IC50,[1]; [13],80.2 µM
C=C1CC[C@H]2[C@@](C)(CC[C@@H](OC(C)=O)[C@@]2(C)C(=O)OCc2ccccc2)[C@@H]1CCC1=CCOC1=O,IC50,[1]; [13],12.9 µM
same,inhibition at 10 µM,[8],6.6%
same,inhibition at 80 µM,[9],55.7%
same,inhibition,[2],Active
same,inhibition,[3],Active
same,inhibition,[4],Active
same,inhibition,[5],Active
same,inhibition,[6],Active
same,inhibition,[7],Active
same,Ratio,[10],0.4
same,Ratio,[11],0.46
same,Ratio,[12],0.38
C=C1CC[C@H]2[C@@](C)(CC[C@@H](O)[C@@]2(C)C(=O)OCc2ccccc2)[C@@H]1/C=C/C1=CCOC1=O,IC50,[1]; [13],13.6 µM
same,inhibition at 10 µM,[8],9.7%
same,inhibition at 80 µM,[9],68.7%
same,inhibition,[2],Active
same,inhibition,[3],Active
same,inhibition,[4],Active
same,inhibition,[5],Active
same,inhibition,[6],Active
same,inhibition,[7],Active
same,Ratio,[10],0.39
same,Ratio,[11],0.47
same,Ratio,[12],0.42
C=C1CC[C@H]2[C@@](C)(CC[C@@H](O)[C@@]2(C)C(=O)OC)[C@@H]1C/C=C1\C=COC1=O,IC50,[1]; [13],177 µM
C=C1CC[C@@H]2[C@](C)(CO)[C@H](O)CC[C@@]2(C)[C@@H]1C/C=C1\C=COC1=O,IC50,[1]; nih3t3,Not Active
